Source: PubChem BioAssay
GSK3beta inhib – inhibitors of human GSK3beta kinase; P49841; GST-GSK3beta kinase, ADP-Glo luminescence, 60 min; stronger effect = lower value; activity score (negative = inhibition), % at 10 µM; 0.038% of 300,000 active; AID 2097;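 active = more than half of replicate wells score below -50%, meaning over 50% inhibition versus plate controls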
Target sequence (P49841 whole entry, looked up): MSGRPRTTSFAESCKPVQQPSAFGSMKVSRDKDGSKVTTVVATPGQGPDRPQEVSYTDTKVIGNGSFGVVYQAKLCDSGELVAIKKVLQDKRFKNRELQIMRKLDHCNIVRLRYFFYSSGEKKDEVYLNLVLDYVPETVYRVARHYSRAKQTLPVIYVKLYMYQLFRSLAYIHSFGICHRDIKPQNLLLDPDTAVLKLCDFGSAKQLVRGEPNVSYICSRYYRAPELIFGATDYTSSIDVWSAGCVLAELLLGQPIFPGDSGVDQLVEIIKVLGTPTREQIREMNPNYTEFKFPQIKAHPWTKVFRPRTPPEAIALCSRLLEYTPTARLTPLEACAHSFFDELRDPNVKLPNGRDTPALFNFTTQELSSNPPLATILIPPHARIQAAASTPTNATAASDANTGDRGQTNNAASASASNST
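test system = GST-tagged human GSK3beta kinase, cell-free | reagent = 25 µM ATP with peptide substrate | dosing = one dose of 10 µM per compound | schedule = 60 min reaction, RT | detection = luminescent ADP-Glo measurement of ADP formed | control set = DMSO neutral wells and GW8510 at 20 µM as positive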
PolyA inh – inhibitors of polyadenylation in S. cerevisiae; S. cerevisiae SKY197-pL101 polyadenylation reporter, beta-gal luminescence; efflux-impaired pdr1/pdr3 knockout yeast; score 100 = 6 SD above DMSO; activity score, % at 12 µM; 0.02% of 300,000 active; AID 1875;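 active = lowest replicate activity score at least 50, where 100 means six control SD above control mean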;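 also: yeast exposed to compound for 9 h at 30 °C; higher score means more reporter readthrough which indicates perturbed polyadenylation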
Efflux pump inh – inhibitors of Candida antifungal efflux pumps expressed in yeast | 0.44% of 330,000 active | inhibition, % at 10 µM | AID 485275 | S. cerevisiae Candida pump triplex, Nile Red efflux;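 active = plate passing quality check with inhibition over a set limit, or well fluorescence over plate mean plus 4 SD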;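 also: Nile Red retained in pooled yeast measured as flow cytometry median fluorescence; higher means more Nile Red kept so more efflux inhibition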
STK33 kinase inh – inhibitors of human STK33 kinase | 0.073% of 320,000 active | inhibition, % at 10 µM | purified STK33, MBP phosphorylation, ADP-Glo luminescence | Q9BYT3;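 active = inhibition at or above 25%, using the most active replicate where run in duplicate; inactive = inhibition below 25%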
GSK3 alpha inh – blocks human GSK-3 alpha kinase. P49840. ADP-Glo luminescence, 60 min. inhibition, % at 10 µM. 0.1% of 320,000 active. AID 2650;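 active = more than half of replicates show inhibition above 20%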;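 also: GST-tagged GSK-3 alpha with peptide substrate and 25 µM ATP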
Yeast cmpd fluor – flagged as fluorescent in efflux inhibitor counter-screen; shares compounds with Efflux pump inh; 4% of 1,700 active; S. cerevisiae AD/pABC3, compound fluorescence, flow cytometry; AID 588517; fluorescence ratio to DMSO, % at 10 µM;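 active = fluorescence ratio to DMSO above its plate's cutoff, the plate mean ratio plus 5 SD, cut at about 210% in these data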;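 also: unstained yeast with no Nile Red so the signal is compound autofluorescence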
CaMdr1 efflux inh – inhibitors of Candida albicans Mdr1 efflux pump. shares compounds with Efflux pump inh. S. cerevisiae AD/CaMDR1, Nile Red efflux, flow cytometry. inhibition, % at 10 µM. 1% of 1,700 active; in the data active = inhibition above about 26%;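 also: higher means more Nile Red retained so more efflux inhibition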
Cdr2 pump inh – Candida Cdr2 efflux pump inhibition. shares compounds with Efflux pump inh. S. cerevisiae AD/CaCDR2, Nile Red retention, flow cytometry. Nile Red retention ratio vs DMSO, % at 10 µM. 4% of 1,700 active. AID 588520; in the data active = Nile Red retention ratio vs DMSO above about 190%;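 also: higher ratio means more blocking of Cdr2 efflux of the dye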
CaCdr1 efflux inh – Candida Cdr1 efflux pump inhibition; shares compounds with Efflux pump inh; S. cerevisiae AD/CaCDR1, Nile Red efflux, flow cytometry; inhibition, % at 10 µM; 1% of 1,700 active; AID 588522;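 active = inhibition above the screen-wide mean plus twice its standard deviation, cut at about 32% in these data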
Hits are given with their value; 0 = inactive; - = no result given; + = active, no number. Only some compounds are listed: those with a hit (about 0.6% of all), similar ones and a draw of the others.

SMILES | GSK3beta inhib | PolyA inh | Efflux pump inh | STK33 kinase inh | GSK3 alpha inh | Yeast cmpd fluor | CaMdr1 efflux inh | Cdr2 pump inh | CaCdr1 efflux inh
CC(=O)Nc1ccc(NC(=O)Cc2ccc(F)cc2)cc1 | 0 | 0 | 1.1 | 0 | 0 | 0 | 0 | 0 | 0
Oc1ccc(Br)cc1C=Nc1ccc2c3c(cccc13)CC2 | 0 | 0 | 3.1 | - | - | 0 | 0 | 0 | 0
COc1cc(NC(=O)c2cc(-c3ccccc3)nc3c2cnn3C(C)C)cc(OC)c1OC | - | - | 1.0 | 0 | 0 | 0 | 0 | 0 | 0
COc1ccccc1N1CCN(C(=O)c2cc(-c3cccs3)on2)CC1 | 0 | 0 | 0.7 | 0 | 0 | 0 | 0 | 0 | 0
O=C(O)c1nccnc1C(=O)N1CCN(c2ccccc2)CC1 | 0 | 0 | 1.9 | 0 | 0 | 0 | 0 | 0 | 0
O=C(COC(=O)c1ccccn1)c1ccc(Br)cc1 | 0 | 0 | 1.3 | 0 | 0 | 0 | 0 | 0 | 0
O=C(Oc1ccc2ccccc2c1)c1cncc(Br)c1 | 0 | 0 | 0 | 0 | 0 | - | - | - | -
CCn1c2ccccc2c2cc(NC(=O)C(C)OC(=O)c3ccc(NC(=O)CC#N)cc3)ccc21 (stereo not drawn) | - | - | 0.4 | 0 | 0 | 0 | 0 | 0 | 0
O=C1NN(c2ccccc2)C(=O)/C1=C\c1ccc(-c2cc([N+](=O)[O-])ccc2O)o1 | 0 | 0 | - | - | - | - | - | - | -
C/C(=N\NC(=O)CC1(C)OCCO1)c1cccs1 | 0 | 0 | 6.5 | 0 | 0 | 0 | 0 | 0 | 0
COc1cccc(CNn2c(-c3cccc(C)c3)nc3ccccc3c2=O)c1 | 0 | 0 | 0 | 0 | 0 | - | - | - | -
Cc1cc(C)c(S(=O)(=O)N2CCCCC2CCNC(=O)C(=O)NCc2ccco2)c(C)c1 (stereo not drawn) | 0 | 0 | 0 | 0 | 0 | - | - | - | -
Cc1ccc(-n2nc3c(=O)n(CCCC(=O)NCCN4CCN(C)CC4)nc(C)c3c2C)cc1 | 0 | 0 | 5.4 | 0 | 0 | 0 | 0 | 0 | 0
O=C(c1cccc(F)c1)N1CCN(C(=O)c2cc3ncc(Br)cn3n2)CC1 | 0 | 0 | 13.7 | 0 | 0 | 0 | 0 | 0 | 0
Cc1ccc(-n2nc3c(=O)n(C(C)C(=O)NCCc4cccs4)nc(C)c3c2C)cc1 (stereo not drawn) | 0 | 0 | 0 | 0 | 0 | - | - | - | -
CC(C)Sc1cc(N2CCOCC2)nc(-c2ccccc2)n1 | 0 | 0 | 0 | 0 | 0 | 0 | 0 | 0 | 0
CCSc1cc(N2CCCC2)nc(-c2ccccc2)n1 | 0 | 0 | 0 | 0 | 0 | - | - | - | -
O=C(CSc1nc2nc3c(cc2c(=O)n1-c1ccccc1)CCCC3)Nc1cccc2ccccc12 | 0 | 0 | 1.1 | 0 | 0 | 0 | 0 | 0 | 0
COc1ccccc1/C=C1/SC(=S)N(C(C)C(=O)NC2C=CS(=O)(=O)C2)C1=O (stereo not drawn) | 0 | 0 | 0 | 0 | 0 | - | - | - | -
CC(C)CC(=O)NCCCCc1ccccc1 | 0 | 0 | 0 | 0 | 0 | - | - | - | -
O=C(c1cc2nc(-c3cccs3)cc(C(F)(F)Cl)n2n1)N1CCCc2ccccc21 | 0 | 0 | 0 | 0 | 0 | - | - | - | -
COc1ccc(-n2c(Cc3cccn3C)nnc2SCC(=O)Nc2cccc(F)c2)cc1 | 0 | 0 | 0 | 0 | 0 | 0 | 0 | 0 | 0
COc1ccc(S(=O)(=O)NCc2cccnc2)cc1C(=O)Nc1ccccc1 | 0 | 0 | 0 | 0 | 0 | - | - | - | -
CC(=O)Nc1ccc(S(=O)(=O)N2CCN=C2SCc2ccc(C)cc2)cc1 | 0 | 0 | 0 | 0 | 0 | - | - | - | -
CC(=O)c1c(N2CCCC2)[nH]c(-c2ccccc2)nc1=S | 0 | 0 | 0 | 0 | 0 | - | - | - | -
O=C(COC(=O)c1cccc(Cl)c1)NCCN1C(=O)CSC1=O | 0 | 0 | 0 | 0 | 0 | 0 | 0 | 0 | 0
N#Cc1cc(C(=O)c2ccccc2O)cn(-c2nccs2)c1=O | 0 | 0 | 0 | 0 | 0 | - | - | - | -
Cc1nnc(NC(=O)c2sc3nc(-c4cccs4)cc(C(F)(F)F)c3c2N)s1 | 0 | 0 | 1.3 | 0 | 0 | 0 | 0 | 0 | 0
